SR-BI DiI inh: blocks mouse SR-BI lipid uptake from DiI-HDL | Q61009 | ldlA[mSR-BI] CHO cells, DiI-HDL uptake fluorescence, 3 h | inhibition, % at 12.5 µM | 320,000 compounds, 0.96% hits | AID 488896;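 active means mean replicate inhibition of at least 70% and a set share of replicates each scoring 70 or more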
ABCB6 inh 2: blocks the human ABCB6 transporter. 360,000 compounds, 0.19% hits. AID 602162. K562-ABCB6 porphyrin accumulation, flow cytometry, 1 h; stronger effect = lower value. fluorescence ratio to DMSO, % at 10 µM;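 active means fluorescence ratio to DMSO below 75%, the collection mean minus 3 SD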;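 further: signal is porphyrin accumulated inside mitochondria; lower ratio means ABCB6 inhibition with less porphyrin fluorescence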
Target sequence (Q9NP58 whole entry, looked up): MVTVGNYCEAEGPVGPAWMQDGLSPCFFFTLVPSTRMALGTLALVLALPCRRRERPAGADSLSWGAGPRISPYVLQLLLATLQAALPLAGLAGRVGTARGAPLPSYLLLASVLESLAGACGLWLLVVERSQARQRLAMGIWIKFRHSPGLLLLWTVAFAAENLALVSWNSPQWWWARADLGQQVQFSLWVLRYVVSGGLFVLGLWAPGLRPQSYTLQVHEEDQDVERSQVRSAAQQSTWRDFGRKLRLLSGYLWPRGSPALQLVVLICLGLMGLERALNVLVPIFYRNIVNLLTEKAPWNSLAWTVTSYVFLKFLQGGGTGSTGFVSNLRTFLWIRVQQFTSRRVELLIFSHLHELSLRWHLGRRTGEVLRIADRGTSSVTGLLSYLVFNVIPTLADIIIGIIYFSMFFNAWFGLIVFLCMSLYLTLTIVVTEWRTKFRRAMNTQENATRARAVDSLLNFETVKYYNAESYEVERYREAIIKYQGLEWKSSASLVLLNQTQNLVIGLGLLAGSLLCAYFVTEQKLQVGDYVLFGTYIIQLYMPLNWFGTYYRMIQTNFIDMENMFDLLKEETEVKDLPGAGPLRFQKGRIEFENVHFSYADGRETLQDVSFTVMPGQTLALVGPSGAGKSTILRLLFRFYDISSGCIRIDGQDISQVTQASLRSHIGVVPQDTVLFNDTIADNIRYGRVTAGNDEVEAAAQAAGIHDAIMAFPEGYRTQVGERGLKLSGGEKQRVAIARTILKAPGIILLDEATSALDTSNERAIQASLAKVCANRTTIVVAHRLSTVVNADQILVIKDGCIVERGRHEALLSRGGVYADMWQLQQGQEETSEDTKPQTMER
GAA850 FXN act: increases GAA850 frataxin promoter reporter activity. activation, % at 6 µM. HEK293 lucGAA850 FXN promoter luciferase reporter, 24 h; percent of 10 µM SAHA response. 360,000 compounds, 0.56% hits;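 active means activation above the average of all compounds screened plus 3 SD, cutoff fixed separately per campaign, cut at about 7.5% in these data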
SR-BI uptake up: enhances SR-BI lipid uptake from DiI-HDL. CHO ldlA[mSR-BI] cells, DiI-HDL uptake fluorescence, 3 h; 100 = double the neutral-control signal. activation, % at 12.5 µM. 320,000 compounds, 0.096% hits;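 active means mean replicate activation of at least 60% and every replicate at or above 60%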
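System: LDL receptor-deficient CHO ldlA cells overexpressing murine SR-BI | Timing: 3 h uptake period with compound, 37 °C | Medium: HEPES-buffered (25 mM, pH 7.4) F12 plus 0.5% BSA | Dosing: Single-point compound dose | Signal: Bottom-read fluorescence, 550/595 nm | Read-out: Retained DiI signal reflecting DiI-HDL uptake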
AHR activator: activates the human aryl hydrocarbon receptor; activation, % at 5 µM; P35869; AHR-responsive luciferase reporter cells, luminescence; 320,000 compounds, 2.5% hits; in the data active means activation above about 47%
HIF activator: HIF pathway transcriptional activation | 300,000 compounds, 0.32% hits | AID 1910 | activation, % at 7.5 µM (by protocol) | U2OS HRE-luciferase reporter, luminescence; normalized: DMSO 0%, desferrioxamine 100%;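 active means mean activation of at least 10% of the iron chelator positive control signal, with at least half of replicates also reaching 10%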
Hits are given with their value; - = inactive; ? = inconclusive; . = not tested or not shown. A selection: hits, their analogues and other compounds. The true share with any hit is near 3.9%.

SMILES	SR-BI DiI inh	ABCB6 inh 2	GAA850 FXN act	SR-BI uptake up	AHR activator	HIF activator
O=C1NC[C@H](Cc2ccccc2)N(C[C@H]2CCCN2C[C@H](Cc2ccccc2)N2C[C@H](Cc3ccccc3)N(CC3CCCCC3)C(=O)C2=O)C1=O	-	-	-	-	.	.
N#CCCN(C(=O)COC(=O)c1ccc(S(=O)(=O)N2CCOCC2)cc1)c1ccccc1	-	-	-	-	-	.
CCOC(=O)C1CCCN(C(=O)Cc2c(F)cccc2Cl)C1 (centres undefined)	-	-	-	-	-	-
O=C(CCNC(=O)c1ccc(Cl)cc1)NN1C(=O)NC2(CCCCC2)C1=O	-	-	-	-	-	.
CCCCNC(=S)N(C)/N=C/c1ccc(F)cc1	-	-	-	-	-	-
C[C@@H](C(=O)NCC1CC1)[C@H]1C[C@]1(C)[C@H](NC(=O)OCc1ccccc1)c1ccccc1	-	-	-	-	-	-
COc1ccc(COc2cc(-c3cccc(OC)c3)nc3ccc(NC(=O)c4ccc(OC)cc4)cc23)cc1	73	-	-	-	-	-
C/C(=N\NC(=O)c1cccc2ccccc12)c1cccs1	-	-	-	-	-	-
O=C(CSc1ncnc2sc3c(c12)CCCC3)NC1CCS(=O)(=O)C1 (centres undefined)	-	-	-	-	-	.
C#Cc1cccc(NC(=O)c2ccc3c(c2)C(=O)N(Cc2cccnc2)C3=O)c1	-	-	-	-	56.7	-
CCOC(=O)c1c(CSC(=N)N)n(C)c2cc(Br)c(OC(C)=O)cc12	-	-	-	-	-	-
Nc1nc(-c2c[nH]c3ccccc23)cs1	-	-	-	-	57.8	-
CC(/C=C1\SC(=S)N(NC(=O)c2ccccc2C)C1=O)=C\c1ccccc1	-	-	-	-	-	-
COc1ccc(NC(=O)c2nc3ccccc3s2)cc1	-	-	-	-	-	-
CSCCNC(=O)Nc1c(-c2c(Cl)cccc2Cl)noc1C	-	-	-	142	-	-
CCOc1cc(C2C3=C(CC(C)(C)CC3=O)N(CCCOC)C3=C2C(=O)CC(C)(C)C3)ccc1O	-	-	-	-	.	-
COc1cccc(C(=O)Nc2ccc(NC(=O)C3C4C=CC(C4)C3C(=O)O)cc2)c1 (centres undefined)	-	-	-	-	73	-
CCOc1ccc(NC(=O)c2cc(OC)nc3ccccc23)cc1	-	-	-	-	65.3	-
OC[C@@H]1CN(Cc2ccc(F)cc2)C[C@H](n2cnc3c(NCc4ccco4)ncnc32)O1	.	-	-	.	.	.
Cc1nc2ccccc2c2oc(C(=O)NC3CC3)cc12	-	-	-	-	65.0	-
COc1ccc(NC(=O)C(=O)NNC(=O)c2ccc(Cl)cc2Cl)cc1	-	-	-	-	-	511.5
Cc1ccc(/C(=N/Nc2ncnc3ccccc23)C(=O)O)cc1	.	-	-	.	59	?
Fc1ccc2cc(-c3ccccc3F)ncc2c1	-	-	-	-	75.9	.
COc1ccc2sc(-c3ccc(SC)cc3)c(/C=C/c3ccc(OC)c(OC)c3)c2c1	-	-	-	-	49.5	.
NNC(=O)c1cc(C2CC2)nc2ccc(Br)cc12	-	-	-	-	.	-
SMILES	SR-BI DiI inh	ABCB6 inh 2	GAA850 FXN act	SR-BI uptake up	AHR activator	HIF activator
NNc1nc2ccc(F)cc2s1	-	-	-	-	77	-
c1ccc2nc(N3CCCC3)c(N3CCCCC3)nc2c1	-	-	-	-	.	.
COc1cc2sc3cc(NCc4ccc5c(c4)OCO5)ccc3c(=O)c2cc1OC	73.0	-	-	-	-	.
O=C(CNc1cccc2ccccc12)N/N=C/c1ccc([N+](=O)[O-])o1	-	-	-	-	65	-
COc1cc(O)oc1C=Nc1ccc(C(F)(F)F)cc1	-	-	-	-	54	-
Cc1cccc(NC(=O)NCc2ccc3c(c2)OCO3)c1C	-	-	-	-	-	-
O=[N+]([O-])c1ccc(NC(=S)N2CCN(c3ccccc3)CC2)cc1	-	-	-	75.2	-	-
Cc1ccc(-n2nnnc2SCC(=O)NNC(=O)c2ccc([N+](=O)[O-])cc2)cc1	-	-	-	-	-	-
Cn1nc(-c2ccccc2F)c2cc(C(=O)N3CCN(C(=O)c4ccco4)CC3)sc21	-	-	-	-	66	-
CCSc1nnc(Cc2cc(=O)[nH]c(=O)[nH]2)n1-c1cc(C)ccc1C	-	-	-	-	-	-
CCCCN1C(=O)/C(=C/C=C2\Oc3ccccc3N2CC)SC1=S	89	-	-	-	.	-
CCc1cccc(CC)c1NC(=O)c1ccc(-n2cncn2)nc1	-	-	-	-	-	-
O=C1Cc2ccccc2C(=O)N1OCc1ccc(Cl)cc1	-	-	-	-	66.1	-
COc1cccc(-c2nc(CS(=O)(=O)CC(=O)N3CCCCC3)c(C)o2)c1	-	-	-	-	-	-
CCOc1ccccc1CN1C(=O)c2ccccc2C1C(=O)NC(C)CC (centres undefined)	-	-	-	-	-	-
COc1ccc(C(=O)NC(=S)Nc2ccccc2F)cc1	-	-	-	-	-	-
CC(OC(=O)c1ccc(F)c(S(=O)(=O)N2CCOCC2)c1)C(=O)NC1CCCC1 (centres undefined)	-	-	-	-	.	.
Cc1c(NS(=O)(=O)c2cccc(C(=O)Nc3ccccc3)c2)c(=O)n(-c2ccccc2)n1C	-	-	-	-	-	.
CCNC(=S)NS(=O)(=O)c1ccccc1	-	-	-	-	-	-
CCOC(=O)c1sc(NC(=O)c2c(C)nn(Cc3ccccc3)c2C)cc1C	82	-	-	-	-	.
c1ccc(COc2ccc(-c3sc(Nc4ccccc4)n[n+]3-c3ccccc3)cc2)cc1	.	.	.	.	79.9	-
O=C1CCCN2N=C(SCC(=O)Nc3ccc(OC(F)(F)F)cc3)SC2=N1	-	-	-	-	-	-
CN1CCSc2ccc(C(=O)NCc3cccc(F)c3)cc21	-	-	-	-	67	-
Cc1ccc(C)c(S(=O)(=O)/N=C2\C=C(NS(=O)(=O)c3ccccc3)C(=O)c3ccccc32)c1	-	-	-	-	74.2	-
O=C1c2ccccc2C(=O)N1OCCOCCOCCON1C(=O)c2ccccc2C1=O	-	-	-	-	-	-
SMILES	SR-BI DiI inh	ABCB6 inh 2	GAA850 FXN act	SR-BI uptake up	AHR activator	HIF activator
COc1ccc([N+](=O)[O-])cc1NC(=O)Nc1ccc(OC)c(OC)c1	76.0	-	-	-	-	-
COc1ccc(NC(=O)C(C)Sc2nnc(C3CC3)n2C2CC2)cc1 (centres undefined)	-	-	-	-	-	.
O=C(NN1CCCCCC1)c1ccccc1F	-	-	-	-	.	.
C=COCCNC(=O)Nc1ccc(Cl)cc1Cl	72	-	-	-	-	-
C(=N\Nc1nc(Nc2ccccc2)nc(Nc2ccccc2)n1)/c1cccnc1	-	-	-	-	142	-
Cc1ccn2cc(-c3ccc(Br)cc3)nc2c1	.	-	-	.	74.1	-
COC(=O)c1ccc(/C=N/Nc2nc3ccccc3[nH]2)cc1	-	-	-	-	48	-
CCOC(=O)[C@H]1[C@H]2COc3ccc(C)cc3[C@@H]2N2C(=O)CN(Cc3ccc(OC)cc3)C(=O)[C@@]12C	-	-	-	-	-	.

Source: PubChem BioAssay (several laboratories)
